Biological target: T1, Phospholipase A2, membrane associated (Homo sapiens, UniProt P14555)
T1 sequence (P14555 whole entry): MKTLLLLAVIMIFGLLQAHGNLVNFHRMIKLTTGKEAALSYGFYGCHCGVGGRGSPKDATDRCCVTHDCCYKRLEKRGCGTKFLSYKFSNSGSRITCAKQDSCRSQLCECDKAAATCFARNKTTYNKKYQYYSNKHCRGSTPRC
Experiment: Inhibition of sPLA2-IIA (unknown origin)-integrin alphaVbeta3 interaction in human K562 cells pretreated for 30 mins to immobilized sPLA2 before adding cells by phosphatase assay
Method in brief: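 Wells coated with sPLA2-IIA and blocked with BSA were preincubated with compound (10 to 500 μM) for 30 min. Integrin αvβ3-transfected K562 erythroleukemia cells were then added for 1 h at 37 °C, and bound cells were quantified by phosphatase assay. IC50 and maximum inhibition were derived from dose-response experiments.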

IC50: 241 µM
Structure (SMILES): Cc1nc(NC(=O)c2ccccc2)sc1-c1cc(C(=O)NCC(=O)O)[nH]n1
